Series [1] relates to Mus musculus. Put plainly: Inhibition of LPS-induced serum IL-1beta production in C57BL/6 mouse at 10 mg/kg, ip pretreated before LPS challenge and measured after […] post LPS challenge by ELISA. Type of series: functional, organism-based. In general terms: ELISA stands for enzyme-linked immunosorbent assay.
The subject of series [2] is Mus musculus. In words: Inhibition of LPS-induced serum TNFalpha production in C57BL/6 mouse at 10 mg/kg, ip pretreated before LPS challenge and measured after […] post LPS challenge by ELISA. The class given is functional, organism-based.
The nature of series [3]: Toxicity in human hCMEC/D3 cells assessed as reduction in cell viability at 20 uM. The class given is cell-based. The following applies: hcmec/d3, 20 µM. The essentials:
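hCMEC/D3 cells (passage 25-35, EGM-2-based media) exposed to compound at 20 μM for 2 h; viability read by Live/Dead staining. Mean ± SEM from 3 independent experiments, ≥triplicates each.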

Series [4] deals with Mus musculus. Put plainly: Inhibition of LPS-induced serum IL-1beta production in nlrp3-/- C57BL/6 mouse at 10 mg/kg, ip pretreated before LPS challenge and measured after […] post LPS challenge by ELISA. Type of series: functional, organism-based.

The source made the active and inactive calls. No cut-off for these calls is given here.

Turning to `CC(C)(O)c1coc(S(=O)(=O)NC(=O)Nc2c3c(cc4c2CCC4)CCC3)c1`, the inhibition result in series [1] is “Active”.

`C#CCNS(=O)(=O)c1ccc(CCN(Cc2cc(Cl)ccc2OC)C(=O)C=C)cc1`: the inhibition entry in series [1] and in series [2] was “Active” throughout.

Consider `C#CCNS(=O)(=O)c1ccc(CCN(Cc2cc(Cl)ccc2OCCC)C(=O)Cc2ccsc2)cc1`, for which, in series [3], the Activity entry is recorded as “Non-Toxic”. Also, the inhibition result in series [4] and in series [2] was “inactive” each time. In series [1], the inhibition entry is “Active”.

These data come from ChEMBL document CHEMBL4414625, “Discovery of Second-Generation NLRP3 Inflammasome Inhibitors: Design, Synthesis, and Biological Characterization” (J Med Chem, 2019).
